# Test results reported in ChEMBL document CHEMBL3596177.
# Activity calls are given as the source filed them. No cut-off for these calls is given here.
# What was measured:
# [1] = Inhibition of Mycobacterium tuberculosis protein tyrosine phosphatase B expressed in Escherichia coli BL21/DE using pNPP substrate by spectrophotometry
# In short: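 His-tagged mPTPB from pET28b in E. coli BL21/DE3, purified on Ni-NTA. The assay ran at 25°C in 50 mM 3,3-dimethylglutarate pH 7.0 with 1 mM EDTA, ionic strength 0.15 M (NaCl). Enzyme was added last, the reaction was quenched after 10 min with NaOH, and A405 was read. IC50 was fitted as AI/A0 = IC50/(IC50+[I]).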
# [2] = target: T1, Tyrosine-protein phosphatase non-receptor type 11 (Homo sapiens, UniProt Q06124); experiment: Inhibition of human SHP2 using pNPP substrate by spectrophotometry
# T1 sequence (Q06124 whole entry): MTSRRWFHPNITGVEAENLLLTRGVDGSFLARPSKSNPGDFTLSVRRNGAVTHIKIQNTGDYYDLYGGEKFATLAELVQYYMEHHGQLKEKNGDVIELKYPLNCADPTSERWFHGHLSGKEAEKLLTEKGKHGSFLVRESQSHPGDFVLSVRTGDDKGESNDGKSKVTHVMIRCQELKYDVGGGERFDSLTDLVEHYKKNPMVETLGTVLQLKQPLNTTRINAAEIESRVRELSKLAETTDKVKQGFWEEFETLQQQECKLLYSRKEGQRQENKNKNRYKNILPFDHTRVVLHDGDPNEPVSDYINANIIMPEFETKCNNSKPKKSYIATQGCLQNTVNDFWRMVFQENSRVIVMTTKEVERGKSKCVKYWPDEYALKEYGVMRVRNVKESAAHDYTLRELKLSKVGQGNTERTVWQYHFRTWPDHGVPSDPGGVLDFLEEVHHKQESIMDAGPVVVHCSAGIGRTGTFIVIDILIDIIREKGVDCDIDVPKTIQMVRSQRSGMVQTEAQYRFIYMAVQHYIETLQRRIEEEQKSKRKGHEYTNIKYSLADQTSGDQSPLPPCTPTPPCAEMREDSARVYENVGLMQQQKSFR
# [3] = target: Receptor-type tyrosine-protein phosphatase epsilon (Homo sapiens, UniProt P23469); experiment: Inhibition of human PTPepsilon using pNPP substrate by spectrophotometry
# Chain of Receptor-type tyrosine-protein phosphatase epsilon (P23469 whole entry): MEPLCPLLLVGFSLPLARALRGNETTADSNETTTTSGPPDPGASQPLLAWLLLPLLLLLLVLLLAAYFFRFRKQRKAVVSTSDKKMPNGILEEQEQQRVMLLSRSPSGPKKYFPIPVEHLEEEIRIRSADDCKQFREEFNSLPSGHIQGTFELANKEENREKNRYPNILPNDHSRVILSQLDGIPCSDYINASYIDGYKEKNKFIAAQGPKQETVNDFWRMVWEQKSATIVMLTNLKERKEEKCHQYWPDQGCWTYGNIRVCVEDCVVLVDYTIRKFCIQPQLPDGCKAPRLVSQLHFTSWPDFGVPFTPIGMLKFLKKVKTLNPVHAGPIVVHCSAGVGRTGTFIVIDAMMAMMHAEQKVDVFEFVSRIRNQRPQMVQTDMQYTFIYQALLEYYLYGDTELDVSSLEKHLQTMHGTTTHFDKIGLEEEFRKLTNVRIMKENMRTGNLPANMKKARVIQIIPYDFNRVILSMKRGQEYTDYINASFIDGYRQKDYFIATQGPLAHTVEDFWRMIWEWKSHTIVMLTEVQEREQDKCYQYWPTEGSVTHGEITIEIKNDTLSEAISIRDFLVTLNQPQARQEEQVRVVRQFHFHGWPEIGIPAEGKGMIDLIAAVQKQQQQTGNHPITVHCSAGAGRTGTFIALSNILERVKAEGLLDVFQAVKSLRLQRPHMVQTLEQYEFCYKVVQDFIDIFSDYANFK
# [4] = target: T2, Tyrosine-protein phosphatase non-receptor type 1 (Homo sapiens, UniProt P18031); experiment: Inhibition of human PTP1B using pNPP substrate by spectrophotometry
# T2 sequence (P18031 whole entry): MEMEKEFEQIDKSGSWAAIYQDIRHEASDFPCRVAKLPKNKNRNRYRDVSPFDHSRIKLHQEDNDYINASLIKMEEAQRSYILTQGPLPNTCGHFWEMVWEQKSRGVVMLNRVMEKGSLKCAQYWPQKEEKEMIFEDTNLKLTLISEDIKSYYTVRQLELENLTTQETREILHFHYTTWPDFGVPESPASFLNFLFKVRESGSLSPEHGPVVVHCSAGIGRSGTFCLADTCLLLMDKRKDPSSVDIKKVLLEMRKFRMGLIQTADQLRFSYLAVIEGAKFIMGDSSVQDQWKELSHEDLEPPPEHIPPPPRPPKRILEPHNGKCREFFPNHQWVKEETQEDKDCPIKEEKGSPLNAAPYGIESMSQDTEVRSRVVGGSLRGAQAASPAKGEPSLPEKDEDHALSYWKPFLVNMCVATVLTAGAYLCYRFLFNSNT
# [5] = target: Tyrosine-protein phosphatase non-receptor type 6 (Homo sapiens, UniProt P29350); experiment: Inhibition of human SHP1 using pNPP substrate by spectrophotometry
# Chain of Tyrosine-protein phosphatase non-receptor type 6 (P29350 whole entry): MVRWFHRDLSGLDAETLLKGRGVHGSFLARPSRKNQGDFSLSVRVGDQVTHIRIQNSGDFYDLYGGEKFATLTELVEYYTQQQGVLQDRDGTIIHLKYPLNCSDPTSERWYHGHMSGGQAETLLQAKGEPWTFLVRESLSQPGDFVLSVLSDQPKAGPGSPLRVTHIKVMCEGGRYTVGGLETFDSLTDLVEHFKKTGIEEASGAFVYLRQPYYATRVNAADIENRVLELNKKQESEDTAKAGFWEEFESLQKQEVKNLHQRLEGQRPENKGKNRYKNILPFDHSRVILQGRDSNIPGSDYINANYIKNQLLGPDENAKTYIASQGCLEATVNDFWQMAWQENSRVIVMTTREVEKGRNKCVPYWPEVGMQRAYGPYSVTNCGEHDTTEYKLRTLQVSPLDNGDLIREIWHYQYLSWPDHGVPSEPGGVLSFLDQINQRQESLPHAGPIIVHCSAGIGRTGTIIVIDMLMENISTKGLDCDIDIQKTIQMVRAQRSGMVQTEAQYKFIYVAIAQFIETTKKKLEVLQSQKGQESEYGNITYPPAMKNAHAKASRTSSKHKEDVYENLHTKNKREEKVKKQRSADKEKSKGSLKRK
# [6] = Selectivity index, ratio of IC50 for human laforin to IC50 for Mycobacterium tuberculosis protein tyrosine phosphatase B
# [7] = Selectivity index, ratio of IC50 for human VHR to IC50 for Mycobacterium tuberculosis protein tyrosine phosphatase B
# [8] = Non-competitive inhibition of Mycobacterium tuberculosis protein tyrosine phosphatase B expressed in Escherichia coli BL21/DE using pNPP substrate by spectrophotometry based Lineweaver-Burk plot analysis
# [9] = target: T3, Tyrosine-protein phosphatase non-receptor type 9 (Homo sapiens, UniProt P43378); experiment: Inhibition of human PTP-Meg2 using pNPP substrate by spectrophotometry
# T3 sequence (P43378 whole entry): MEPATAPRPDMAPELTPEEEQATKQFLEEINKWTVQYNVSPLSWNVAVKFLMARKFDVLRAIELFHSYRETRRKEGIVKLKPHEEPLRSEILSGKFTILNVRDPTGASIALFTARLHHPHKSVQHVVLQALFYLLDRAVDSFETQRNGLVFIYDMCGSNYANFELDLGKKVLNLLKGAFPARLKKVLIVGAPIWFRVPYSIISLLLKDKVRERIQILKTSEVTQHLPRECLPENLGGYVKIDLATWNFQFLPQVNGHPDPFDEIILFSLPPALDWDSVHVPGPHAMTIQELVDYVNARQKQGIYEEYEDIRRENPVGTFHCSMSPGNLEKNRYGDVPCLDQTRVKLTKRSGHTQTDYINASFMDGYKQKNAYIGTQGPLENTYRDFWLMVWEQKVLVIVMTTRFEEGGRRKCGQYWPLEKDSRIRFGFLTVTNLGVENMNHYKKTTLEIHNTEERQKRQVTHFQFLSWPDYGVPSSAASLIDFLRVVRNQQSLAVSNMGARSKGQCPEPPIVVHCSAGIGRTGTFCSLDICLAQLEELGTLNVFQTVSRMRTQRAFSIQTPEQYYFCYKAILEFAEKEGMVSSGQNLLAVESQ
# [10] = target: T4, Receptor-type tyrosine-protein phosphatase C (Homo sapiens, UniProt P08575); experiment: Inhibition of human CD45 using pNPP substrate by spectrophotometry
# T4 sequence (P08575 whole entry): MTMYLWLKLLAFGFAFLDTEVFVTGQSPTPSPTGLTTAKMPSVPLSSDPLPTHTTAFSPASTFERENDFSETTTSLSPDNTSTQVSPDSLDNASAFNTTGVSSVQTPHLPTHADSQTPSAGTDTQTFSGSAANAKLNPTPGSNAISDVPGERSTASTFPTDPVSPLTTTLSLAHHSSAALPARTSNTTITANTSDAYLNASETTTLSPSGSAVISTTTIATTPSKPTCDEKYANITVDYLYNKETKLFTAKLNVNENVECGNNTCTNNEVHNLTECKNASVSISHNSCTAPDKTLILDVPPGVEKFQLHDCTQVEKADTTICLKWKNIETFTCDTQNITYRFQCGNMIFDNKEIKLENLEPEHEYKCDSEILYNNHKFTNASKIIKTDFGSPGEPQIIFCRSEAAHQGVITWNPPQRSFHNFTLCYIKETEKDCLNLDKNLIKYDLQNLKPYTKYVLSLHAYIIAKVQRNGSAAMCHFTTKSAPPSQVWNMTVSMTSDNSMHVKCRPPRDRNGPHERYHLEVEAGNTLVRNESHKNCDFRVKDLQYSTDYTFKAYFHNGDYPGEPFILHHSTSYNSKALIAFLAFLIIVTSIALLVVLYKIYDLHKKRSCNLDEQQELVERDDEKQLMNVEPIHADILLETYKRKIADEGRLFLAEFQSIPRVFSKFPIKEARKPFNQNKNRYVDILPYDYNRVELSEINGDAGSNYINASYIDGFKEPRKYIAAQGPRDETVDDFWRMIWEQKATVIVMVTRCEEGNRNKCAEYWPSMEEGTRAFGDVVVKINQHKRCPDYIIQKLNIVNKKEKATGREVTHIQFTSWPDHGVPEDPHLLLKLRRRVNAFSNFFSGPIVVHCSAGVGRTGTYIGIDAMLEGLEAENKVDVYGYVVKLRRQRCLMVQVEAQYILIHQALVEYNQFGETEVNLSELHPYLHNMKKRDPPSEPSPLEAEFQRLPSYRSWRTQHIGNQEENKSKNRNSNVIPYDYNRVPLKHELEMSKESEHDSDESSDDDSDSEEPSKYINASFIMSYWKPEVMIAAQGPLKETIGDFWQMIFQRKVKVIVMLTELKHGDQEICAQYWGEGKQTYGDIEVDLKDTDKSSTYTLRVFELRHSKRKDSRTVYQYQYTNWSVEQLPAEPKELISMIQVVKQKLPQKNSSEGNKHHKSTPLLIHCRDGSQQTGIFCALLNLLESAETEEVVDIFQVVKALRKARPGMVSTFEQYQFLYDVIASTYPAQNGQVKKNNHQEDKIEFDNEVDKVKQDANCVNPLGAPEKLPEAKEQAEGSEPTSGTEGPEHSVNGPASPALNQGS
# [11] = Selectivity index, ratio of IC50 for human PTPepsilon to IC50 for Mycobacterium tuberculosis protein tyrosine phosphatase B
# [12] = target: T5, Laforin (Homo sapiens, UniProt O95278); experiment: Inhibition of human laforin using pNPP substrate by spectrophotometry
# T5 sequence (O95278 whole entry): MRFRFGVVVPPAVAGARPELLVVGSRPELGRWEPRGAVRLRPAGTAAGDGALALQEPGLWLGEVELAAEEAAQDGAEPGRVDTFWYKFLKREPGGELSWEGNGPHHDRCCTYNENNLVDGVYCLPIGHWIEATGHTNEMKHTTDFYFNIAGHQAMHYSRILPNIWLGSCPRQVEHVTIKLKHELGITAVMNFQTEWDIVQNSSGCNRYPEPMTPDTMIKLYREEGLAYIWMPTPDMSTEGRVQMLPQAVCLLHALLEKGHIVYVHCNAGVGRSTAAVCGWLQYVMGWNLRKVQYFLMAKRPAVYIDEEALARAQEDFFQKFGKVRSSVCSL
# [13] = test system: RAW264.7; experiment: Inhibition of Mycobacterium tuberculosis protein tyrosine phosphatase B transfected in mouse RAW264.7 cells assessed as reduction in AKT phosphorylation at 5 and 10 uM incubated for 1 hr followed by with IFNgamma stimulation for 1 hr by Western blotting method; type: cell-based
# In short: (§1)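 RAW264.7 mouse macrophages transfected with mPTPB, grown in DMEM with 10% FBS, penicillin/streptomycin, 37°C, 5% CO2. Cells were seeded at 4 x 10⁴ per well and treated next day with inhibitor for 1 h, then with IFN-γ (200 U/ml) for 1 h. They were washed with cold PBS and lysed on ice 30 min. Cleared lysates were Western blotted for phospho-Erk1/2 and phospho-Akt.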
# [14] = Selectivity index, ratio of IC50 for human SHP1 to IC50 for Mycobacterium tuberculosis protein tyrosine phosphatase B
# [15] = Selectivity index, ratio of IC50 for human PTP-Meg2 to IC50 for Mycobacterium tuberculosis protein tyrosine phosphatase B
# [16] = test system: RAW264.7; experiment: Inhibition of Mycobacterium tuberculosis protein tyrosine phosphatase B transfected in mouse RAW264.7 cells assessed as increase in ERK1/2 phosphorylation at 5 and 10 uM incubated for 1 hr followed by with IFNgamma stimulation for 1 hr by Western blotting method; type: cell-based; in short: as §1
# [17] = Selectivity index, ratio of IC50 for human PTP1B to IC50 for Mycobacterium tuberculosis protein tyrosine phosphatase B
# [18] = Selectivity index, ratio of IC50 for human SHP2 to IC50 for Mycobacterium tuberculosis protein tyrosine phosphatase B
# [19] = Selectivity index, ratio of IC50 for human CD45 to IC50 for Mycobacterium tuberculosis protein tyrosine phosphatase B
# [20] = target: Dual specificity protein phosphatase 3 (Homo sapiens, UniProt P51452); experiment: Inhibition of human VHR using pNPP substrate by spectrophotometry
# Chain of Dual specificity protein phosphatase 3 (P51452 whole entry): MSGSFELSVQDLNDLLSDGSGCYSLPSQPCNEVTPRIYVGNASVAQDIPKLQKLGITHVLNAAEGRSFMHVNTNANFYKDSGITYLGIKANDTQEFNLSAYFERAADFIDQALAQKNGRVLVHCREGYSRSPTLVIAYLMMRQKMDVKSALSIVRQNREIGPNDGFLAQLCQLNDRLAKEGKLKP
# [21] = test system: RAW264.7; experiment: Inhibition of Mycobacterium tuberculosis protein tyrosine phosphatase B transfected in mouse RAW264.7 cells assessed as increase in ERK1/2 phosphorylation at 10 uM incubated for 1 hr followed by with IFNgamma stimulation for 1 hr by Western blotting method; type: cell-based; in short: as §1
# [22] = test system: RAW264.7; experiment: Inhibition of Mycobacterium tuberculosis protein tyrosine phosphatase B transfected in mouse RAW264.7 cells assessed as reduction in AKT phosphorylation at 10 uM incubated for 1 hr followed by with IFNgamma stimulation for 1 hr by Western blotting method; type: cell-based; in short: as §1
structure (smiles),measurement,setting,value
O=C(O)c1cc2sc(Nc3ccc(Cl)cc3Cl)nc2cc1O,IC50,[1],5 µM
O=C(O)c1cc2nc(-c3ccccc3)oc2cc1O,IC50,[1],27 µM
O=C(O)c1cc2[nH]c(=O)oc2cc1O,IC50,[1],> 100 µM
O=C(O)c1cc2sc(Nc3cccc4ccccc34)nc2cc1O,IC50,[1],60 µM
O=C(O)c1cc2sc(Nc3ccc(Cl)cc3)nc2cc1O,IC50,[1],13 µM
CCNc1nc2cc(C(=O)O)c(O)cc2o1,IC50,[1],> 100 µM
O=C(O)c1cc2sc(Nc3cccc(Br)c3)nc2cc1O,IC50,[2],50 µM
same,IC50,[3],> 400 µM
same,IC50,[4],65 µM
same,IC50,[5],78 µM
same,Ratio IC50,[6],> 20
same,Ratio IC50,[7],> 20
same,Ki,[8],1.5 µM
same,IC50,[9],69 µM
same,IC50,[10],> 100 µM
same,Ratio IC50,[11],> 20
same,IC50,[12],56 µM
same,inhibition,[13],Dose-dependent effect
same,IC50,[1],2 µM
same,Ratio IC50,[14],> 20
same,Ratio IC50,[15],> 20
same,inhibition,[16],Dose-dependent effect
same,Ratio IC50,[17],> 20
same,Ratio IC50,[18],> 20
same,Ratio IC50,[19],> 20
same,IC50,[20],43 µM
O=C(O)c1cc2nc(NCc3ccccc3)oc2cc1O,IC50,[1],> 100 µM
O=C(O)c1cc2sc(Nc3cccc(Cl)c3)nc2cc1O,IC50,[1],21 µM
O=C1COc2cc(O)c(C(=O)O)cc2N1,IC50,[1],> 100 µM
Cc1ccccc1Nc1nc2cc(O)c(C(=O)O)cc2s1,IC50,[1],31 µM
O=C(O)c1ccc2nc(Nc3ccccc3)sc2c1O,IC50,[1],71 µM
CC(C)(C)c1ccc(Nc2nc3cc(O)c(C(=O)O)cc3s2)cc1,IC50,[1],41 µM
O=C(O)c1cc2sc(Nc3ccccc3)nc2cc1O,IC50,[1],25 µM
same,inhibition,[21],inactive
same,inhibition,[22],inactive
Cc1cccc(Nc2nc3cc(O)c(C(=O)O)cc3s2)c1,IC50,[1],15 µM
O=C(O)c1cc2sc(Nc3ccc(F)cc3)nc2cc1O,IC50,[1],65 µM
O=C(O)CN1CC(=O)Oc2cc(O)c(C(=O)O)cc21,IC50,[1],> 100 µM
O=C(O)c1cc2sc(Nc3ccccc3Cl)nc2cc1O,IC50,[1],30 µM
O=C(O)c1cc2[nH]c(-c3ccccc3)nc2cc1O,IC50,[1],32 µM
O=C(O)c1cc2sc(Nc3ccc([N+](=O)[O-])cc3)nc2cc1O,IC50,[1],50 µM
